# Reference: paper PMC6233868 (Journal of nuclear medicine : official publication, Society …, 2016)
# pIC50: −log10 of the molar value. “Also recorded” adds a separate entry of the source. Where two headings read alike, the source gives them in different places.
# Legend:
# [1] = system: NIS; conditions: read-out: IC50 for inhibition of [124I]I- uptake; cited from earlier work
# [2] = target: T1, hNIS (Homo sapiens, UniProt Q92911); format: cell-based
# T1 sequence (Q92911 1-643): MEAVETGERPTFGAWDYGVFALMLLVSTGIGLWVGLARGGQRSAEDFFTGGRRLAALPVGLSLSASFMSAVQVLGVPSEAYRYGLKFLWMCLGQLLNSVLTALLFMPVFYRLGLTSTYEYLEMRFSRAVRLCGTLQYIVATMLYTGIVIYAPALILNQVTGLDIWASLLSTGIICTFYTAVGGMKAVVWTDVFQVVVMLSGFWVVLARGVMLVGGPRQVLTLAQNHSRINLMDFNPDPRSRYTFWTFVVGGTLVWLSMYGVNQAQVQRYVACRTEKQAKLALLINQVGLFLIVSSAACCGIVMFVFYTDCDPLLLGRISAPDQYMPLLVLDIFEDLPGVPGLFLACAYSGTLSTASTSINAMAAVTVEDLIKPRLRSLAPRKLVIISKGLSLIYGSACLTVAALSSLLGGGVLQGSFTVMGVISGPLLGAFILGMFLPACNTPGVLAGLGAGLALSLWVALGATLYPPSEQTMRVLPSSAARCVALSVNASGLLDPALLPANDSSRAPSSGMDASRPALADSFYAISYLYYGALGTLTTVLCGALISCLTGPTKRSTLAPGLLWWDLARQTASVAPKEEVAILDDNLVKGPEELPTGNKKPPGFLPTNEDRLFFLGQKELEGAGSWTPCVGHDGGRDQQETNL
# [3] = target: T1, hNIS; format: cell-based; conditions: read-out: IC50, inhibition of [18F]SO3F- uptake; HCT116-C19 cells
# [4] = system: mouse thyroid; conditions: in vivo; cited from earlier work
# [5] = target: T1, hNIS; format: cell-based; remark: listed apart in the source
# [6] = system: HCT116 cells; assay: [18F]SO3F- uptake in hNIS-negative parental HCT116 cells; format: cell-based, human; conditions: presence or absence of NaClO4
# [7] = stability of formulated tracer; format: physicochemical
# [8] = PET/CT imaging biodistribution in Balb/c mice; format: in vivo, mouse
# Summary of the method: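 Female Balb/c mice (4-8 weeks) received NaClO4 (250 mg/kg i.p. in 0.9% NaCl) or an equal volume of saline 1 h before scanning. Dynamic PET ran for 2 h from <1 min after radiotracer injection, followed by CT. Data were corrected and binned into 5 min then 30 min frames. Manual ROIs were drawn at a 10% max-count threshold and reported as %ID (whole body minus tail) and %ID/g.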
# [9] = ex vivo biodistribution in Balb/c mice; set-up: species or system mouse; conditions: 2.25 h post-injection
# Summary of the method: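 Female Balb/c mice (4-8 weeks) were pretreated 1 h before the radiotracer with NaClO4 (250 mg/kg i.p. in 0.9% NaCl) or with a saline sham. After the 2 h PET scan, mice were culled by cervical dislocation at 2.25 h post-injection. Thyroid was dissected under a microscope. Tissues were weighed and gamma-counted, giving %ID/g; n = 3, SD.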
# [10] = human serum stability by TLC
# [11] = read-out: IC50, inhibition of [99mTc]TcO4- uptake via hNIS
# [12] = read-out: IC50, inhibition of anion uptake via hNIS
# [13] = normal mice, PET time-activity curves
smiles,measurement,setting,value
"[O-][Cl+3]([O-])([O-])O [ClO4^-, perchlorate]",pIC50,[1],7.00
"I [I^-, iodide]",pIC50,[2]; [11],5.33 to 5.57
same,pIC50,[2]; [12],< 5.57
"F[B-](F)(F)F [BF4^-, tetrafluoroborate]",pIC50,[2]; [11],5.35 to 6.54
"[O]=[Tc](=[O])(=[O])[OH] [TcO4^-, pertechnetate]",pIC50,[2]; [11],7.15
"O=S(=O)(O)F [SO3F^-, fluorosulfate]",pIC50,[2]; [11],6.25 to 6.26
same,pIC50,[2]; [12],6.25
same,pIC50,[3],5.80
same,inhibition of radioiodide uptake in mouse thyroid,[4],inhibit radioiodide uptake
O=S(=O)(O)F [[^18F]SO3F^-] [[^18F]Fluorosulfate],uptake of radiotracer in HCT116-C19 cells,[5],"Specific, blockable hNIS-mediated uptake; also recorded: Significant uptake"
same,uptake of radiotracer in HCT116-C19 cells with NaClO4,[5],blocked
same,uptake of radiotracer in parental HCT116 cells,[6],No uptake; also recorded: absent
same,RCP after standing,"[7]; formulated tracer, room temperature, 4 h, IC and TLC",> 95%
same,RCP under acidic conditions,"[7]; pH 3.0, 4 h",similarly constant
same,bone %ID/g relative to that in thyroid,[8]; 30 min,< 1%
same,time of maximum thyroid uptake,"[8]; PET, normal mice",30 min
same,salivary gland uptake (PET),"[8]; normal mice, 30 min",32 ± 9 %ID/g
same,thyroid uptake (PET),"[8]; normal mice, 30 min",563 ± 140 %ID/g
same,bone uptake (PET),"[8]; normal mice, 60 min",3 ± 1 %ID/g
same,stomach uptake (PET),"[8]; normal mice, 90 min",68 ± 21 %ID/g
same,time at which stomach uptake reaches a plateau,[8]; [13],around 90 min
same,time at which thyroid and salivary gland uptake reaches a plateau,[8]; [13],30 to 45 min
same,bladder radioactivity (ex vivo),[9],15 ± 14 %ID/g
same,bone uptake (ex vivo),[9],17 ± 3 %ID/g
same,bone uptake (ex vivo) with perchlorate,[9]; mice administered NaClO4,not blocked
same,salivary gland uptake (ex vivo) with NaClO4,[9]; mice administered NaClO4,2.6 ± 1.7 %ID/g
same,stomach uptake (ex vivo) with NaClO4,[9]; mice administered NaClO4,3.0 ± 1.7 %ID/g
same,thyroid uptake (ex vivo) with NaClO4,[9]; mice administered NaClO4,4.3 ± 4.6 %ID/g
same,salivary gland uptake (ex vivo),[9]; without NaClO4,18 ± 4 %ID/g
same,stomach uptake (ex vivo),[9]; without NaClO4,59 ± 10 %ID/g
same,thyroid uptake (ex vivo),[9]; without NaClO4,144 ± 71 %ID/g
same,RCP after incubation with human serum,"[10]; 4 h, TLC of supernatant after ethanol protein precipitation",> 95%
same,radioactivity associated with the protein pellet,"[10]; human serum, ethanol precipitation",no significant radioactivity
